Assay [1] deals with T1, Phosphotyrosine protein phosphatase (Mycobacterium tuberculosis, UniProt A0A045ISB3).
T1 sequence (A0A045ISB3 whole entry): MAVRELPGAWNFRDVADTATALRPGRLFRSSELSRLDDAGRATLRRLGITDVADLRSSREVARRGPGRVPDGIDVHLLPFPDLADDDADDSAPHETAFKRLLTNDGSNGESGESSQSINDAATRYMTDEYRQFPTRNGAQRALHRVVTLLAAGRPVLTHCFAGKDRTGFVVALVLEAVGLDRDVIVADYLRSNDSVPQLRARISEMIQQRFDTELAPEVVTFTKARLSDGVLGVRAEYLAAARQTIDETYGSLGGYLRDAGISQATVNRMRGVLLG
Nature of the assay: Inhibition of Mycobacterium tuberculosis His-tagged PtpB expressed in Escherichia coli Rosetta 2 (DE3) using pNPP as substrate after 30 mins by spectrophotometric method.

Assay [2] concerns the target T2, Tyrosine-protein phosphatase non-receptor type 1 (Homo sapiens, UniProt P18031).
T2 sequence (P18031 whole entry): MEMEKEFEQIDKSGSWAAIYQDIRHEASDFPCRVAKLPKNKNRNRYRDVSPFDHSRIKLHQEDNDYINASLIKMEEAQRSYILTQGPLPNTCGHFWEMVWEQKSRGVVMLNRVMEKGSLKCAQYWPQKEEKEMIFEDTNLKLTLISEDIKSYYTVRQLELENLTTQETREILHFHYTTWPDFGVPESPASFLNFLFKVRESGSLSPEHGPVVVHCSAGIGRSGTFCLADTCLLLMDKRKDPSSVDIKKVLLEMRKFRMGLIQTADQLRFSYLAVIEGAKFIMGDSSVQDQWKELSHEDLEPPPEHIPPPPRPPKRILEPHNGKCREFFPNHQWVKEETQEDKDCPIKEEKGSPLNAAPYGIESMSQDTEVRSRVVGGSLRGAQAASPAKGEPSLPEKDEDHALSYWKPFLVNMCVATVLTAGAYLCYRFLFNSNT
Nature of the assay: Inhibition of human PTPN1 expressed in Escherichia coli Rosetta 2 (DE3) using pNPP as substrate after 45 mins by spectrophotometric method.

Assay [3] addresses T3, Tyrosine-protein phosphatase non-receptor type 2 (Homo sapiens, UniProt P17706).
T3 sequence (P17706 whole entry): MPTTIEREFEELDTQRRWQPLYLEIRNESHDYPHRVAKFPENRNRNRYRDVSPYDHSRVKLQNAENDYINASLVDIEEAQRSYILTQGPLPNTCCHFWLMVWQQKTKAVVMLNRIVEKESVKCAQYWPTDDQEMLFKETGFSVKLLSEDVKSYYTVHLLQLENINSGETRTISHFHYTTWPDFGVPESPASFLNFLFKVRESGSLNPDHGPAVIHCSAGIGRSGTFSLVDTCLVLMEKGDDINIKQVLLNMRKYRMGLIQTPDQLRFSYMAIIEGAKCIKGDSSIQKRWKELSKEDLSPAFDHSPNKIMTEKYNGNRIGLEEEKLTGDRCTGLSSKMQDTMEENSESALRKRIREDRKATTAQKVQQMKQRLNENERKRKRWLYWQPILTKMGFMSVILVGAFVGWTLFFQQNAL
The experiment in a line: Inhibition of human PTPN2 expressed in Escherichia coli Rosetta 2 (DE3) using pNPP as substrate after 45 mins by spectrophotometric method.

Assay [4] addresses T4, Tyrosine-protein phosphatase non-receptor type 5 (Homo sapiens, UniProt P54829).
T4 sequence (P54829 whole entry): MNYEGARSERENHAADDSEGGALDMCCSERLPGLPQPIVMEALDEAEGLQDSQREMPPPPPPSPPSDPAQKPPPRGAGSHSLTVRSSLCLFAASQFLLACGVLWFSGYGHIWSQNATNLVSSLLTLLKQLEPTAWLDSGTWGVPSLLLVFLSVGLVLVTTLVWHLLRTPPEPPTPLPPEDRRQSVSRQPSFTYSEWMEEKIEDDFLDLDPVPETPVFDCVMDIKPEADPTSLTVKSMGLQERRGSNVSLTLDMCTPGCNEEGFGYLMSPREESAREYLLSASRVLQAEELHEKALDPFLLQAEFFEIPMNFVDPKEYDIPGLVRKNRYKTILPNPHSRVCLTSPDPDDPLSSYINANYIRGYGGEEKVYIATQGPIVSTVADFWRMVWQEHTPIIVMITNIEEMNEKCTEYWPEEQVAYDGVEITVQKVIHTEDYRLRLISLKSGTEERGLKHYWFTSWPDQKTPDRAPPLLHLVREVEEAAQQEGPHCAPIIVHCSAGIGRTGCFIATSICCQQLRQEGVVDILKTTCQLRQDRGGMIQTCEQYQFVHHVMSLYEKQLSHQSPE
Nature of the assay: Inhibition of human PTPN5 expressed in Escherichia coli Rosetta 2 (DE3) using pNPP as substrate after 45 mins by spectrophotometric method.

Assay [5] concerns Mycobacterium tuberculosis. The experiment in a line: Antitubercular activity against Mycobacterium tuberculosis H37Rv after 5 days at 200 uM relative to control. The format is functional. The following applies: 120 h. The procedure, abridged: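 M. tuberculosis grown in liquid culture with compound at a fixed 200 μM for 5 days. Growth inhibition expressed as percent of control.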

Some results are limits rather than exact numbers.

As to `O=S(=O)(Nc1ccc(-c2nc3cc(NS(=O)(=O)c4ccc(Cl)s4)ccc3o2)cc1)c1ccc(Cl)s1`, the concentration for half-maximal inhibition (IC50) (in general, the concentration that inhibits the measured activity by half) turned out to be 2.3 µM in assay [1], 11 µM in assay [2], 25 µM in assay [3] and 15 µM in assay [4]. For the same molecule, in assay [5], the inhibition (in general, the relative decrease from the control value, in per cent) at 200 µM was found to be 41%.
Consider `O=c1ccc2cc(S(=O)(=O)Nc3ccc4oc(-c5ccc(NS(=O)(=O)c6ccc(Cl)s6)cc5)nc4c3)ccc2o1`, for which the IC50 in assay [1] turned out to be 4.1 µM; in assay [2] it was 13 µM; in assay [3], 9.3 µM; in assay [4], 11 µM. The inhibition at 200 µM in assay [5] was determined as 18%.
On to `Cc1ccc(S(=O)(=O)Nc2ccc(-c3nc4ccc(NS(=O)(=O)c5ccc(C)cc5)cc4[nH]3)cc2)cc1`, for which the IC50 stood at 23 µM in assay [1], 15 µM in assay [2], 22 µM in assay [3] and 13 µM in assay [4]. In assay [5], this molecule gave an inhibition at 200 µM of 14%.
`O=S(=O)(Nc1ccc(-c2nc3cc(NS(=O)(=O)c4cccc5ccccc45)ccc3o2)cc1)c1cccc2ccccc12`: the IC50 in assay [1] was found to be 2.1 µM; in assay [2], 3.2 µM; in assay [3], 25 µM; in assay [4], 4.9 µM. In assay [5], this molecule had an inhibition at 200 µM of 0%.
In the same order, the values of `Cc1ccccc1S(=O)(=O)Nc1ccc(-c2nc3cc(NS(=O)(=O)c4ccccc4C)ccc3o2)cc1` are 4.9 µM, 12 µM, 18 µM, 14 µM and 0%.
In the same order, the values of `COc1cccc(S(=O)(=O)Nc2ccc(-c3nc4cc(NS(=O)(=O)c5cccc(OC)c5)ccc4o3)cc2)c1` are 9.4 µM, 18 µM, 16 µM, 22 µM and 0%.
For `O=S(=O)(Cc1ccccc1)Nc1ccc(-c2nc3cc(NS(=O)(=O)Cc4ccccc4)ccc3o2)cc1` the same measures were 27 µM, 23 µM, 31 µM, 25 µM and 0%.
Regarding `CCCS(=O)(=O)Nc1ccc(-c2nc3cc(NS(=O)(=O)CCC)ccc3o2)cc1`, the IC50 is greater than 100 µM in assay [1], greater than 100 µM in assay [2], greater than 100 µM in assay [3] and 83 µM in assay [4]. This molecule yielded an inhibition at 200 µM in assay [5] of 13%.
`COC(=O)c1cccc(S(=O)(=O)Nc2ccc(-c3nc4cc(NS(=O)(=O)c5cccc(C(=O)OC)c5)ccc4o3)cc2)c1`: the IC50 in assay [1] amounted to 5.8 µM; in assay [2] it was 17 µM; in assay [3] it was 13 µM; in assay [4] it was 16 µM. In addition, testing at 200 µM in assay [5] gave an inhibition of 0%.
For `COc1ccc(S(=O)(=O)Nc2ccc(-c3nc4cc(NS(=O)(=O)c5ccc(OC)cc5)ccc4o3)cc2)cc1` the same measures were 12 µM, 14 µM, 16 µM, 15 µM and 0%.
In the same order, the values of `O=S(=O)(Nc1ccc(-c2nc3cc(NS(=O)(=O)c4ccc(C(F)(F)F)cc4)ccc3o2)cc1)c1ccc(C(F)(F)F)cc1` are 2.8 µM, 6.4 µM, 13 µM, 7.9 µM and 0%.
In the same order, the values of `C=Cc1ccc(S(=O)(=O)Nc2ccc(-c3nc4cc(NS(=O)(=O)c5ccc(Cl)s5)ccc4o3)cc2)cc1` are 5 µM, 10 µM, 14 µM, 13 µM and 14%.
`O=S(=O)(Nc1ccc(-c2nc3cc(NS(=O)(=O)c4ccc5ncsc5c4)ccc3o2)cc1)c1ccc2ncsc2c1`: the IC50 came to 20 µM in assay [1], 7 µM in assay [2], 12 µM in assay [3] and 20 µM in assay [4]. The same molecule displayed an inhibition at 200 µM in assay [5] of 0%.
`O=S(=O)(Nc1ccc2oc(-c3ccc(NS(=O)(=O)c4ccc(Cl)s4)cc3)nc2c1)c1ccc2ccccc2c1`: the IC50 in assay [1] is 5.4 µM; in assay [2] it was 7.9 µM; in assay [3], 7.4 µM; in assay [4], 7.7 µM. Further, the inhibition at 200 µM in assay [5] came out at 0%.
For `O=S(=O)(Nc1ccc2oc(-c3ccc(NS(=O)(=O)c4ccc(Cl)s4)cc3)nc2c1)c1ccc(Cl)c(Cl)c1` the same measures were 3.3 µM, 7.6 µM, 13 µM, 11 µM and 0%.
For `O=S(=O)(Nc1ccc(-c2nc3cc(NS(=O)(=O)c4ccc5nsnc5c4)ccc3o2)cc1)c1ccc2nsnc2c1` the same measures were 6.4 µM, 8 µM, 11 µM, 11 µM and 0%.
On to `O=c1ccc2cc(S(=O)(=O)Nc3ccc(-c4nc5cc(NS(=O)(=O)c6ccc(Cl)s6)ccc5o4)cc3)ccc2o1`, for which the IC50 in assay [1] turned out to be 5.5 µM; in assay [2], 8.4 µM; in assay [3], 17 µM; in assay [4], 15 µM. Also, in assay [5], the inhibition at 200 µM stood at 0%.
On to `O=S(=O)(Nc1ccc(-c2nc3cc(NS(=O)(=O)c4cccc5nsnc45)ccc3o2)cc1)c1cccc2nsnc12`, for which the IC50 was 7 µM in assay [1], 10 µM in assay [2], 17 µM in assay [3] and 17 µM in assay [4]. For the same molecule, at 200 µM the inhibition in assay [5] was 0%.
On to `COc1ccc(Cl)cc1S(=O)(=O)Nc1ccc(-c2nc3cc(NS(=O)(=O)c4ccc(Cl)s4)ccc3o2)cc1`, for which the IC50 came to 3.4 µM in assay [1], 6.4 µM in assay [2], 16 µM in assay [3] and 11 µM in assay [4]. In assay [5], this molecule gave an inhibition at 200 µM of 33%.
Take `COC(=O)c1ccccc1S(=O)(=O)Nc1ccc(-c2nc3cc(NS(=O)(=O)c4ccccc4C(=O)OC)ccc3o2)cc1`: the IC50 in assay [1] was 11 µM; in assay [2] it was 10 µM; in assay [3], 14 µM; in assay [4], 21 µM. Further, in assay [5], the inhibition at 200 µM was 0%.
As to `COc1ccccc1S(=O)(=O)Nc1ccc(-c2nc3cc(NS(=O)(=O)c4ccccc4OC)ccc3o2)cc1`, the IC50 was 8.7 µM in assay [1], 12 µM in assay [2], 21 µM in assay [3] and 19 µM in assay [4]. In assay [5], this molecule gave an inhibition at 200 µM of 12%.
As for `O=S(=O)(Nc1ccc(-c2nc3cc(NS(=O)(=O)c4ccc(Br)cc4)ccc3o2)cc1)c1ccc(Br)cc1`, the IC50 in assay [1] worked out at 3.6 µM; in assay [2], 11 µM; in assay [3], 18 µM; in assay [4], 11 µM. For the same molecule, 200 µM produced 0% inhibition in assay [5].
In the case of `O=S(=O)(Nc1ccc2oc(-c3ccc(NS(=O)(=O)c4ccc(Cl)s4)cc3)nc2c1)c1ccc(Br)cc1`, the IC50 in assay [1] amounted to 4.1 µM; in assay [2], 6.9 µM; in assay [3], 14 µM; in assay [4], 12 µM. Further, the inhibition at 200 µM in assay [5] came out at 28%.

These data come from ChEMBL document CHEMBL4387722.
